Here are results for 1 molecule from ChEMBL document CHEMBL1145518, “Potent immune-modulating and anticancer effects of NKT cell stimulatory glycolipids” (2007).

A short description of experiment [1]: Induction of TNFalpha secretion in human CD161+ CD3+ NKT cells at 10 ug/ml after 18 hrs relative to basal level. The experiment is classed as functional. The procedure, abridged:
(§1)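 Human Vα24i NKT cell lines were expanded for 10 days on irradiated (3,000 rad) autologous immature DCs with 10 units/ml IL-2. The cells (1 × 10^5) were cocultured with 5 × 10^4 irradiated immature CD14+ DCs plus glycolipid at 10 μg/ml. Supernatants were collected at 18 h and read on a 22-plex Luminex bead panel. Triplicates, mean ± SD.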

The nature of experiment [2]: Induction of IL4 secretion in human CD161+ CD3+ NKT cells at 10 ug/ml after 18 hrs relative to basal level. The experiment is classed as functional. The procedure, abridged:
as §1

A short description of experiment [3]: Induction of IL6 secretion in human CD161+ CD3+ NKT cells at 10 ug/ml after 18 hrs relative to basal level. The experiment is classed as functional. A digest of the protocol: as §1
Experiment [4] in a line: Induction of IFN-gamma secretion in human CD161+ CD3+ NKT cells at 10 ug/ml after 18 hrs relative to basal level. The experiment is classed as functional. The procedure, abridged:
as §1

Experiment [5] can be described thus: Induction of RANTES secretion in human CD161+ CD3+ NKT cells at 10 ug/ml after 18 hrs relative to basal level. Format: functional. The procedure, abridged: as §1
Experiment [6] in a line: Induction of MIPalpha secretion in human CD161+ CD3+ NKT cells at 10 ug/ml after 18 hrs relative to basal level. Format: functional. The procedure, abridged:
as §1

A short description of experiment [7]: Induction of IL12p40 secretion in human CD161+ CD3+ NKT cells at 10 ug/ml after 18 hrs relative to basal level. The experiment is classed as functional. The procedure, abridged: as §1
Experiment [8] can be described thus: Induction of IL12p70 secretion in human CD161+ CD3+ NKT cells at 10 ug/ml after 18 hrs relative to basal level. The experiment is classed as functional. The procedure, abridged:
as §1

Experiment [9] concerns HeLa. As to the kind of experiment: Activation of TCR in human HeLa cells overexpressing CD1d assessed as increase in CD3epsilon phosphorylation. The experiment is classed as cell-based. A digest of the protocol:
(§2)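 Human HeLa, HeLa-CD1d or autologous immature DCs were loaded with glycolipid at 10 μg/ml, or DMSO, for 2 h. Then 3 × 10^5 naïve CD161+/CD3+ NKT cells were added; these were bead-isolated and kept in 100 units/ml IL-2. After 5–10 min the cells were washed and lysed at 4°C. Phospho-CD3ε, ERK1/2 (Thr-185/Tyr-187) and CREB (Ser-133) were read by Luminex bead assay as median fluorescence normalized to total protein, expressed as fold over 1% DMSO.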

Experiment [10] in a line: Induction of IL2 secretion in human CD161+ CD3+ NKT cells at 10 ug/ml after 18 hrs relative to basal level. The experiment is classed as functional. A digest of the protocol: as §1
The subject of experiment [11] is HeLa. The experiment in a line: Activation of TCR in human HeLa cells overexpressing CD1d assessed as increase in CREB phosphorylation. Format: cell-based. A digest of the protocol: as §2
Experiment [12] concerns dendritic. As to the kind of experiment: Activation of TCR in human immature dendritic cells assessed as increase in ERK1/2 phosphorylation. The experiment is classed as cell-based. The procedure, abridged: as §2
Experiment [13] is described as follows: Induction of IL15 secretion in human CD161+ CD3+ NKT cells at 10 ug/ml after 18 hrs relative to basal level. Format: functional. The procedure, abridged: as §1
A short description of experiment [14]: Induction of IL3 secretion in human CD161+ CD3+ NKT cells at 10 ug/ml after 18 hrs relative to basal level. The experiment is classed as functional. The procedure, abridged:
as §1

Experiment [15] can be described thus: Induction of IL10 secretion in human CD161+ CD3+ NKT cells at 10 ug/ml after 18 hrs relative to basal level. Format: functional. The procedure, abridged:
as §1

Experiment [16] in a line: Induction of GM-CSF secretion in human CD161+ CD3+ NKT cells at 10 ug/ml after 18 hrs relative to basal level. The experiment is classed as functional. A digest of the protocol: as §1
Experiment [17] can be described thus: Induction of IL8 secretion in human CD161+ CD3+ NKT cells at 10 ug/ml after 18 hrs relative to basal level. The experiment is classed as functional. The procedure, abridged:
as §1

Experiment [18] is described as follows: Induction of IL13 secretion in human CD161+ CD3+ NKT cells at 10 ug/ml after 18 hrs relative to basal level. Format: functional. The procedure, abridged:
as §1

Experiment [19] deals with HeLa. The experiment in a line: Activation of TCR in human HeLa cells overexpressing CD1d assessed as increase in ERK1/2 phosphorylation. Format: cell-based. The procedure, abridged: as §2
Experiment [20] has as its system dendritic. As to the kind of experiment: Activation of TCR in human immature dendritic cells assessed as increase in CD3epsilon phosphorylation. Format: cell-based. The procedure, abridged: as §2
Experiment [21] can be described thus: Induction of MCP1 secretion in human CD161+ CD3+ NKT cells at 10 ug/ml after 18 hrs relative to basal level. Format: functional. The procedure, abridged:
as §1

Experiment [22] concerns dendritic. As to the kind of experiment: Activation of TCR in human immature dendritic cells assessed as increase in CREB phosphorylation. The experiment is classed as cell-based. A digest of the protocol:
as §2

With `CCCCCCCCCCCCCCCCCCCCCCCCCC(=O)N[C@@H](CO[C@H]1O[C@H](CO)[C@H](O)[C@H](O)[C@H]1O)[C@H](O)[C@H](O)CCCCC`, the Activity is on record as 2.2 in [1]; 2.7 in experiment [2]; 1.8 in experiment [3]; 1.9 in [4]; 1.8 in experiment [5]; 2.7 in experiment [6]. In addition, the Activity in [7] amounted to 1.4; in experiment [8] it was 1; in experiment [9], 5.9; in [10], 1.5; in experiment [11], 20; in [12], 18.6. The Activity in [13] was 2.1; in experiment [14], 1.4; in [15] it was 1.5; in [16], 4.7; in experiment [17] it was 1.6; in [18], 1.8. Moreover, the Activity in [19] was 3.3; in experiment [20], 12; in [21], 1.3; in [22] it was 49.
